Source: ChEMBL document CHEMBL3407391, “Ether analogues of DPA-714 with subnanomolar affinity for the translocator protein (TSPO)” (Eur J Med Chem, 2015)
pKi: −log10 of the molar value.

Assays:
[1] = system: C6; assay: Induction of pregnenolone production in rat C6 cells at 40 uM after 2 hrs by ELISA based steroidogenesis assay relative to control; format: functional
Method in brief: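 C6 glioma cells grown in DMEM with 10% FBS at 37 °C, 5% CO2, then seeded at 1×10^4 cells/well and washed three times with simple salts medium (HEPES/NaOH pH 7.4, 0.1% BSA). Cells were exposed to compound at 40 μM in salts medium with trilostane (25 μM) and SU 10603 (10 μM) for 2 h at 37 °C, DMSO ≤0.5%. Secreted pregnenolone was measured by ELISA; 6–9 replicates.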

[2] = biological target: T1, Translocator protein (Rattus norvegicus, UniProt P16257); parameters: species or system Wistar, Kidney
T1 sequence (P16257 whole entry, looked up): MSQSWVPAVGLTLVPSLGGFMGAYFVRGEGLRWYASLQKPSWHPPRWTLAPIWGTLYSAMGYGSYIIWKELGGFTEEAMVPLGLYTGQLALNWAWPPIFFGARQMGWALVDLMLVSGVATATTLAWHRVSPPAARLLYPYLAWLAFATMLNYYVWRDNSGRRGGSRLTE

[3] = biological target: Translocator protein (Homo sapiens, UniProt P30536); assay: Inhibition of human TSPO
Translocator protein (Homo sapiens, UniProt P30536), sequence (P30536 whole entry): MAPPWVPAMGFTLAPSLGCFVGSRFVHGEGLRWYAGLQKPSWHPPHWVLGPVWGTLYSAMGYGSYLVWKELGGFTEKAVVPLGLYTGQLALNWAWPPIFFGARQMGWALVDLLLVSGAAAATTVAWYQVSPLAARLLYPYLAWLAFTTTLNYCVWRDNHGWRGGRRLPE

[4] = biological target: T1, Translocator protein; assay: Inhibition of rat TSPO

SMILES | Activity [1] [%] | pKi [2] | further results
CCN(CC)C(=O)Cc1c(-c2ccc(OC3CCCC3)cc2)nn2c(C)cc(C)nc12 | 273.4 | 8.82 | –
CCN(CC)C(=O)Cc1c(-c2ccc(OCc3ccc(C(F)(F)F)cc3)cc2)nn2c(C)cc(C)nc12 | 189.9 | 8.80 | –
CCN(CC)C(=O)Cc1c(-c2ccc(OC3CCC3)cc2)nn2c(C)cc(C)nc12 | 184.3 | 9.07 | –
CCN(CC)C(=O)Cc1c(-c2ccc(OCCc3ccccc3)cc2)nn2c(C)cc(C)nc12 | 254 | – | –
CCN(CC)C(=O)Cc1c(-c2ccc(OCc3cccc(C(F)(F)F)c3)cc2)nn2c(C)cc(C)nc12 | 230 | 9.17 | –
CCN(CC)C(=O)Cc1c(-c2ccc(OCc3cccc(F)c3)cc2)nn2c(C)cc(C)nc12 | 281.2 | 9.33 | –
CCN(CC)C(=O)Cc1c(-c2ccc(OCc3ccc(F)cc3)cc2)nn2c(C)cc(C)nc12 | 311.7 | – | –
CCN(CC)C(=O)Cc1c(-c2ccc(OCc3ccccc3F)cc2)nn2c(C)cc(C)nc12 | 161.5 | – | –
CCN(CC)C(=O)Cc1c(-c2ccc(OCC3CCCC3)cc2)nn2c(C)cc(C)nc12 | 173.9 | – | –
CCN(CC)C(=O)Cc1c(-c2ccc(OCC3CC3)cc2)nn2c(C)cc(C)nc12 | 226.3 | – | –
CCN(CC)C(=O)Cc1c(-c2ccc(OCc3ccccc3)cc2)nn2c(C)cc(C)nc12 | 262.4 | – | –
CCN(CC)C(=O)Cc1c(-c2ccc(OC(C)C)cc2)nn2c(C)cc(C)nc12 | 165 | – | –
CCN(CC)C(=O)Cc1c(-c2ccc(OCC3CCCCC3)cc2)nn2c(C)cc(C)nc12 | 134.2 | – | –
CCC(C)N(C)C(=O)c1cc2ccccc2c(-c2ccccc2Cl)n1 (stereo unspecified) [PK-11195] | 166.5 | – | –
CCN(CC)C(=O)Cc1c(-c2ccc(OCC3CCC3)cc2)nn2c(C)cc(C)nc12 | 298.4 | – | –
CCN(CC)C(=O)Cc1c(-c2ccc(OCC(C)C)cc2)nn2c(C)cc(C)nc12 | 206.5 | – | –
CCN(CC)C(=O)Cc1c(-c2ccc(OCc3ccccc3C(F)(F)F)cc2)nn2c(C)cc(C)nc12 | 331.7 | 8.85 | –
COc1ccccc1CN(C(C)=O)c1cnccc1Oc1ccccc1 | – | – | pKi [3]: 8.60; pKi [4]: 9.15
COc1ccc(OC)c(CN(C(C)=O)c2cc(F)ccc2Oc2ccccc2)c1 | – | – | pKi [3]: 9.70
